Bioassay records (PubChem)
SENP7 inh – SENP7 protease inhibition; Q9BQF6; inhibition, % at 5 µM; 330,000 tested, 1.5% active; recombinant SENP7, Z-RLRGG-aminoluciferin luminescence, 40 min;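 active = inhibition above about 50% at the single test dose, limit read from the data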;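 also: plate controls were DMSO with enzyme for no effect and no enzyme buffer wells for full effect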
SENP6 block – SENP6 protease inhibition. Q9GZR1. Recombinant SENP6 catalytic domain, aminoluciferin luminescence. inhibition, % at 10 µM. 330,000 tested, 1.8% active;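 active = inhibition above about 50% at the single tested dose, limit read from the data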;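 also: plate controls were DMSO wells with enzyme for no effect and DMSO wells lacking enzyme for full effect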
Target sequence (Q9GZR1 628-1112 limits assumed): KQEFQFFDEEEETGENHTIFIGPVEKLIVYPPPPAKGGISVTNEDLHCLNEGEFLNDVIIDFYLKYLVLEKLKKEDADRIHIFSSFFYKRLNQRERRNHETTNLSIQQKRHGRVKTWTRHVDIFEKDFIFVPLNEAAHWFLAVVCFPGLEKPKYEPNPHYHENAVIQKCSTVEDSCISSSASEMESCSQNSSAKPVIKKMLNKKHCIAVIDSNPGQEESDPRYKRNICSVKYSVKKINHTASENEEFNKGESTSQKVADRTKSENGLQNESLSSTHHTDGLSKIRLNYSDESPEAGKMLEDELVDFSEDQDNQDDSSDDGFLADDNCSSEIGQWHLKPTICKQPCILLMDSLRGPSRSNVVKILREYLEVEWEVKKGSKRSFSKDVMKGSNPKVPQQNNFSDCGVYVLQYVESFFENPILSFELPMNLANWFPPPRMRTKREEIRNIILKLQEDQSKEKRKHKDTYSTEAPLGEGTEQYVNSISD
SENP1 inh – SENP1 (human) catalytic domain inhibition. recombinant SENP1 catalytic domain, CyPet-SUMO1-YPet FRET cleavage. inhibition, % at 10 µM. Q9P0U3. 360,000 tested, 0.21% active;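 active = inhibition at least 30% at 10 µM, raw YFP signal under a set limit, fluorescence ratio 0.5 to 1.5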;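 also: 0% = enzyme with DMSO and 100% = no enzyme wells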
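System: Recombinant human SENP1 catalytic domain, His6-tagged | Incubation: Enzyme reaction for 50 min at room temperature, dark | Medium: Tris pH 8 with BME, BSA, NP40 and catalase | Also added: 25 nM SUMO1 FRET substrate | Compound: 10 µM single point, 0.5% DMSO | Measured by: FRET fluorescence in CFP and YFP emission channels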
SENP8 block-1 – SENP8 protease inhibition; inhibition, % at 10 µM; AID 2540; purified SENP8, Z-RLRGG-aminoluciferin cleavage, luminescence; Q96LD8; 330,000 tested, 1.2% active; in the data active = inhibition above about 50%
SENP8 block-2 – blocks human SENP8 cleavage of Nedd8 substrate; AID 602440; 360,000 tested, 0.64% active; inhibition, % at 20 µM; recombinant SENP8, Nedd8 substrate fluorescence; Q96LD8; in the data active = inhibition mostly above about 40%, no sharp cut-off; inactive = mostly below about 27%
An asterisk follows results filed as active. Sampled rows, rich in hits. Any-hit rate of the full collection: about 2.5%.

Results for Oc1ccc(C=NNc2ccccn2)c(O)c1 ?
SENP1 inh: 1; SENP8 block-2: -3

Results for COc1ccc(N(C)S(=O)(=O)c2cccc(C(=O)OCC(=O)Nc3cc(C)ccc3OC)c2)cc1 ?
SENP1 inh: 0; SENP8 block-2: 12

How did Cc1ccccc1-n1c(C)cc(/C=N/Nc2ccc([N+](=O)[O-])cn2)c1C do in these assays?
SENP7 inh: 4; SENP6 block: -10; SENP1 inh: 7; SENP8 block-1: -7; SENP8 block-2: 60*

What do the screens show for `Cc1cc2c(cc1C)C(=O)C(Br)=C(N)C2=O`?
SENP1 inh: 5; SENP8 block-2: 79*

What do the screens show for `COc1cccc(COC(=O)c2ccc3c(c2)NC(=O)C(C)S3)c1OC` (stereo unspecified)?
SENP7 inh: 3; SENP6 block: -16; SENP1 inh: -2; SENP8 block-1: 6; SENP8 block-2: 0

What do the screens show for `O=C(CCC1CCCCC1)Nc1cccnc1`?
SENP7 inh: -13; SENP6 block: -8; SENP1 inh: 4; SENP8 block-1: -23; SENP8 block-2: 36*

Results for COc1ccc(CCNC(=O)CNC(=O)Cn2ccc3ccccc3c2=O)cc1OC ?
SENP7 inh: 3; SENP6 block: 0; SENP1 inh: 0; SENP8 block-1: 3; SENP8 block-2: 5

Results for CCOc1cc(C2CC(=O)N3CN(C4CCCCC4)CSC3=C2C#N)ccc1O (stereo unspecified) ?
SENP7 inh: 25; SENP6 block: 14; SENP1 inh: -42; SENP8 block-1: -1; SENP8 block-2: 66*

How did COc1ccccc1CNC(=O)[C@@H](NC(=O)C1CCN(C(=O)[C@@H]2CCCN2)CC1)C(C)C do in these assays?
SENP7 inh: 0; SENP6 block: -6; SENP1 inh: 3; SENP8 block-1: 8; SENP8 block-2: 0

Results for NC1=CC(=O)C(=O)c2ccccc21 ?
SENP1 inh: -5; SENP8 block-2: 11

Results for O=C1c2ccccc2C(=O)c2c1cccc2N1CCOCC1 ?
SENP7 inh: 5; SENP6 block: 14; SENP1 inh: 2; SENP8 block-1: 6; SENP8 block-2: 43*

Results for O=C(N/N=C/c1ccc(OCc2ccccc2)cc1)c1ccncc1 ?
SENP7 inh: -8; SENP6 block: 2; SENP1 inh: 1; SENP8 block-1: -11; SENP8 block-2: -12

How did Fc1ccc2c(c1)C(c1ccc(N3CCOCC3)cc1)=NNC(c1cccs1)=N2 do in these assays?
SENP7 inh: 3; SENP6 block: -5; SENP1 inh: 42*; SENP8 block-1: -2; SENP8 block-2: -141

How did O=C1C(Cl)=C(N2CCN(c3ccccc3[N+](=O)[O-])CC2)C(=O)c2ccccc21 do in these assays?
SENP1 inh: 4; SENP8 block-2: 61*

What do the screens show for `COc1ccc(-c2cc3nc(NCCNC(C)=O)n(C)c(=O)c3s2)c(C)c1`?
SENP1 inh: -1; SENP8 block-2: -41

What do the screens show for `COC(=O)C1=C(C(=O)OC)SC(=C2C(=S)C(C)(C)N(C(=O)CC(C)C)c3ccccc32)S1`?
SENP7 inh: 17; SENP6 block: -8; SENP1 inh: 2; SENP8 block-1: 5; SENP8 block-2: 59*

What do the screens show for `O=C(CCCCCNc1nc(=S)[nH]c2ccccc12)NCCC1=CCCCC1`?
SENP7 inh: 2; SENP6 block: 2; SENP1 inh: 2; SENP8 block-1: 0; SENP8 block-2: 8

How did O=C(N/N=C/c1ccccc1OCC(=O)N1CCCC1)C(=O)Nc1ccccc1F do in these assays?
SENP7 inh: 61*; SENP6 block: 70*; SENP1 inh: 3; SENP8 block-1: 34; SENP8 block-2: -2

What do the screens show for `CC1CCc2c(sc3ncn(CC(=O)N=Nc4c(O)[nH]c5ccccc45)c(=O)c23)C1` (stereo unspecified)?
SENP7 inh: 11; SENP6 block: -12; SENP1 inh: 3; SENP8 block-1: -8; SENP8 block-2: 44*

How did COc1ccccc1C(=O)Nc1nc2ccccc2s1 do in these assays?
SENP7 inh: 100*; SENP6 block: 100*; SENP1 inh: 1; SENP8 block-1: 97*; SENP8 block-2: -171

Results for CC1=NN(c2ccccc2)C(=O)/C1=C/c1ccc[nH]1 ?
SENP7 inh: -7; SENP6 block: -22; SENP1 inh: 2; SENP8 block-1: -10; SENP8 block-2: 46*

Results for COC(=O)c1c(NC(=O)c2cccs2)sc2c1CCC(C)C2 (stereo unspecified) ?
SENP7 inh: -4; SENP6 block: -4; SENP1 inh: 0; SENP8 block-1: -7; SENP8 block-2: -396

What do the screens show for `CCOc1ccc(NC(C)c2cc(Cl)ccc2O)cc1` (stereo unspecified)?
SENP7 inh: -1; SENP6 block: -2; SENP1 inh: -1; SENP8 block-1: -7; SENP8 block-2: 46*

What do the screens show for `Cc1csc(NC(=O)CCCC(=O)c2ccccc2)n1`?
SENP7 inh: 8; SENP6 block: 13; SENP1 inh: 0; SENP8 block-1: -2; SENP8 block-2: 15

How did Cc1nc(-c2cc(-c3nc(-c4ccc(C(F)(F)F)cc4)no3)no2)cs1 do in these assays?
SENP7 inh: 0; SENP6 block: -4; SENP1 inh: 2; SENP8 block-1: 0; SENP8 block-2: -3

How did Cc1ccnc(NC(=O)/C=C/c2ccccc2[N+](=O)[O-])c1 do in these assays?
SENP7 inh: 78*; SENP6 block: 39; SENP8 block-1: 69*

How did Cc1ccc(-c2nn(CC(=O)NN3CCOCC3)c(=O)c3ccccc23)cc1 do in these assays?
SENP7 inh: 2; SENP6 block: -2; SENP1 inh: 11; SENP8 block-1: -1; SENP8 block-2: -14

Results for O=C(N/N=C/c1ccc(N2CCCCC2)o1)C(O)(c1ccccc1)c1ccccc1 ?
SENP7 inh: 8; SENP6 block: 3; SENP8 block-1: 2

What do the screens show for `COc1ccc(CN2CCCC2C(=O)Nc2ccc(OC)c(OC)c2)cc1OC` (stereo unspecified)?
SENP7 inh: 64*; SENP6 block: -19; SENP1 inh: 3; SENP8 block-1: -3; SENP8 block-2: -4

How did CCOc1ccc(NC2=CC(=O)C(=O)c3ccccc32)cc1 do in these assays?
SENP1 inh: 0; SENP8 block-2: -186

Results for COc1ccc2cc(C3CC=C(CO)CN3S(=O)(=O)c3ccccc3[N+](=O)[O-])n(C(=O)OC(C)(C)C)c2c1 (stereo unspecified) ?
SENP1 inh: 2; SENP8 block-2: 7

Results for Oc1ccccc1/C=N/NC1=NCCCCC1 ?
SENP7 inh: -9; SENP6 block: 3; SENP1 inh: -43; SENP8 block-1: -9; SENP8 block-2: -112

What do the screens show for `O=C(OC(C(=O)NCc1ccccc1)c1ccccc1F)c1ccco1` (stereo unspecified)?
SENP7 inh: 2; SENP6 block: -2; SENP1 inh: 2; SENP8 block-1: 6; SENP8 block-2: 16

What do the screens show for `Cc1ccc(S(=O)(=O)Nc2ccc3cc([N+](=O)[O-])ccc3c2[N+](=O)[O-])cc1`?
SENP1 inh: 53*; SENP8 block-2: 23
